# Bioassay records: PubChem, several laboratories
# Hits are enriched below; roughly 4.1% of the tested compounds scored in any of these assays.
# TAG inh: triacylglycerol accumulation inhibition; H9c2 cells, Nile Red lipid (TAG) fluorescence; cells loaded with 200 µM oleic acid; inhibition, % at 12.5 µM; 230,000 tested, 0.66% active; AID 651582;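 active means pattern-corrected inhibition of lipid staining of at least 50% with the nuclear-stain viability signal not falling by more than 50%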;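 further: 0% = DMSO wells and 100% = triacsin C control wells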
# SMARCA2 activ: activators of SMARCA2 function; MG213 cells, MMTV-luciferase reporter, dexamethasone, overnight; AID 652017; activation, % at 9.1 µM; 370,000 tested, 1% active; in the data active means activation above about 7.8%;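 further: 0% = vehicle wells and 100% = reference activator wells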
# AHR activator: human AHR activation | P35869 | AHR-responsive luciferase reporter cells, luminescence | activation, % at 5 µM | 320,000 tested, 2.5% active | AID 2796; in the data active means activation above about 47%;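 further: 0% = vehicle wells and 100% = reference agonist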
# TbMetRS inhib: Trypanosoma brucei MetRS inhibition. purified T. brucei MetRS, ATP depletion, Kinase-Glo luminescence. 360,000 tested, 0.4% active. inhibition, % at 11.9 µM;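 active means inhibition above a per-plate cutoff of the control wells' mean inhibition plus 3 SD, cut at about 5.5% in these data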;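 further: 0% = DMSO wells median and 100% = median of wells with control inhibitor compound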
#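 Measured by: Kinase-Glo luciferase luminescence reporting remaining unconsumed ATP. Material: purified T. brucei MetRS enzyme. Doses: 11.9 µM compound single dose, 0.9% DMSO. Medium: HEPES buffer containing pyrophosphatase, BSA, spermine, DTT. Times: 15 min preincubation, 2 h reaction, all 25 °C. Reagent: methionine, ATP and bulk E. coli tRNA.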
# Efflux pump mplx: inhibitors of Candida antifungal efflux pumps expressed in yeast | S. cerevisiae Candida pump triplex, Nile Red efflux | inhibition, % at 10 µM | 330,000 tested, 0.44% active | AID 485275;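 active means plate passing quality check with inhibition over a set limit, or well fluorescence over plate mean plus 4 SD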;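 further: Nile Red retained in pooled yeast measured as flow cytometry median fluorescence; 0% = buffer negative control and 100% = Enniatin B positive control; higher means more Nile Red kept so more efflux inhibition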
# AHR act confirm: human AHR activation, confirmation. 2,300 tested, 87% active. shares compounds with AHR activator. human cells, AHR-responsive luciferase reporter, luminescence. activation, % at 9 µM. AID 2845; in the data active means activation above about 49%;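 further: HepG2 hepatoma cells carrying a DRE-driven firefly luciferase reporter; 0% = vehicle wells and 100% = reference agonist wells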
# PXR counter: PXR activation, counter-screen for AHR activators | AID 434939 | shares compounds with AHR activator | 2,300 tested, 88% active | cell-based PXR reporter, luciferase luminescence | activation, % at 11.6 µM; in the data active means activation above about 11%;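 further: human hepatoma DPX-2 cells expressing full-length human PXR; 0% = DMSO and 100% = reference agonist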
# * marks the source's active call; other numbers are inactive results; . = not tested or not shown.
SMILES,TAG inh,SMARCA2 activ,AHR activator,TbMetRS inhib,Efflux pump mplx,AHR act confirm,PXR counter
O=c1nccc(Nc2ccccc2)[nH]1,.,-4,0,0,0,.,.
C=CCn1c(Cc2cccs2)nnc1SCC(=O)Nc1ccc(OCc2ccccc2)cc1,.,-4,.,.,.,.,.
COc1ccc(C)c2sc(NC(=O)C3=COCCO3)nc12,11,1,84*,0,0,66*,19*
O=C(Nc1ccccc1)N1CCc2ccccc2C1,3,8,103*,0,0,132*,16*
O=C(Nc1ccccc1)C1=C[C@@H](c2ccc(Br)cc2)C[C@@H](OCc2ccc(CO)cc2)O1,16,1,1,0,.,.,.
Cc1ccc(C)c(NC(=O)C2CCCN2S(=O)(=O)c2cccc3cccnc23)c1 (stereo unspecified),.,-1,.,.,.,.,.
Cn1nnnc1Sc1ncnc2scc(-c3ccc(F)cc3)c12,13,-3,0,0,0,.,.
Clc1ccc(-c2c[nH]c3ccccc23)nn1,-1,2,23,0,0,.,.
CCCCNC(=O)C1CCCN1C(=O)Nc1cc(Cl)cc(Cl)c1 (stereo unspecified),.,-7,.,.,.,.,.
O=[N+]([O-])c1cccc(NC(=S)Nc2nc(-c3ccccc3Cl)cs2)c1,39,-2,87*,0,0,56*,23*
Cc1cccc(-c2nc3cc(NC(=O)C4CCCO4)ccc3o2)c1 (stereo unspecified),.,1,2,-1,0,.,.
COC(=O)[C@]12C[C@H](CC(=O)N3CCN(C(=O)c4ccco4)CC3)C(=O)N(Cc3ccc(Cl)cc3Cl)C1=C[C@H](C(C)C)O[C@@H]2C1CC1,.,-2,.,.,.,.,.
COc1ccc(OC)c(-c2csc(NC(=O)COC(=O)c3ccc(NC(=O)CC#N)cc3)n2)c1,8,.,80*,0,0,27,9
COc1cc2c(cc1NC(=O)CSc1nnc(-c3cccnc3)n1-c1ccc(Br)cc1)oc1ccccc12,.,1,.,.,.,.,.
Cc1ccc(C2=CCN(C)C(=O)N2c2ccc(Br)cc2)cc1,.,5,.,.,.,.,.
CCNC(=O)N(C)[C@H]1C[C@H]2c3[nH]c4c(-c5ccc6c(c5)OCO6)cccc4c3CCN2C(=O)[C@H]1[C@H](C)O,.,-5,.,.,.,.,.
CC(C)n1cnc2c(Nc3ccc(F)c(Cl)c3)nc(NCCO)nc21,4,1,93*,0,0,69*,135*
CCc1nc2ccc(C(=O)NCc3ccc(OC)cc3)cn2c1N(C)Cc1ccc(OC)cc1,3,-5,.,0,.,.,.
COC(=O)[C@]1(CNC(=O)C(F)(F)F)CC(=O)N(C)[C@@H]1c1ccccc1,.,-1,.,.,.,.,.
CCn1c(=O)c([N+](=O)[O-])c(NCCCn2ccnc2)c2ccccc21,5,8,101*,-1,0,93*,52*
COC(=O)[C@]12C[C@H](CC(=O)N3CCOCC3)C(=O)N(Cc3ccc4c(c3)OCO4)C1=C[C@H](C(C)(C)C)O[C@@H]2C,.,-1,.,.,.,.,.
COc1cccc(C(=O)Nc2nnc(C(C)C)s2)c1,22,-1,133*,-1,0,0,28*
CCN(CC)c1ccc(/C=C(/C#N)c2nc3ccc(C)cc3[nH]2)c(OC(C)C)c1,.,0,8,0,1,.,.
Cc1ccc(/C=N/NC(=O)CSc2nc3ccccc3n2C)s1,-4,-1,108*,0,0,92*,52*
Cc1c(C(=O)NCCCN2CCOCC2)oc2c1C1(CCC2)SCCS1,.,-1,109*,0,0,95*,181*
SMILES,TAG inh,SMARCA2 activ,AHR activator,TbMetRS inhib,Efflux pump mplx,AHR act confirm,PXR counter
O=C(NNC(=O)c1sccc1-n1cccc1)c1cccc(Cl)c1,-18,1,133*,-1,0,114*,101*
COC(=O)C[C@H]1CC[C@@H]2[C@@H](COc3ccc(NC(=O)C4CCCCC4)cc3C(=O)N2C)O1,.,-3,.,.,.,.,.
CON/C=C(\C=Nc1ccc(Cl)cc1)c1ncc(C(F)(F)F)cc1Cl,.,0,112*,0,0,93*,14*
Cc1cc(C)n2nc(-c3cccc(Br)c3)cc2n1,10,4,107*,-2,0,129*,18*
CN(C)S(=O)(=O)c1cccc(C(=O)N/N=C\c2ccccc2[N+](=O)[O-])c1,.,1,.,.,.,.,.
COC(=O)[C@H](C(C)C)N1Cc2nnn(Cc3ccccc3)c2-c2ccccc2S1(=O)=O,.,2,.,.,.,.,.
Cc1ccccc1C(=O)NC(=S)NCCc1ccccc1,12,1,86*,0,1,104*,27*
O=C(N/N=C\c1ccncc1)c1ccc(Br)s1,14,0,.,0,0,.,.
O=C(/C=C\Nc1cccc(F)c1)c1cccs1,2,5,37,-1,0,.,.
COc1cc(CCC(=O)OCC(=O)Nc2ccc(F)c(F)c2F)cc(OC)c1OC,.,0,-1,0,0,.,.
COC(=O)C1=C(C)N(C)C(=NCc2cccc(C(F)(F)F)c2)NC1c1ccccc1C(F)(F)F (stereo unspecified),.,-1,.,.,.,.,.
COC(=O)c1cc(-c2cccc(OCc3ccccc3)c2)c(=O)n2c1CCC2,.,-1,.,.,.,.,.
c1ccc2c(C3=NNC(=NC4CC4)SC3)c[nH]c2c1,16,4,97*,1,0,8,11*
COC1=C[C@H](C(=O)N[C@H]2CCCC[C@@H]2NC(C)=O)[C@H](C)[C@@H](c2ccccc2)CC1=O,.,-4,.,.,.,.,.
Oc1ccc(/C=N/Nc2cc(N3CCCC3)nc(N3CCCC3)n2)cc1,.,-3,3,-1,0,.,.
Cc1nn(-c2ccccc2)c2sc(C(=O)NC3CC3)cc12,.,3,84*,-1,0,80*,39*
CC(=O)c1c(C)[nH]c(C(=O)Nc2cccc(S(=O)(=O)N3CCOCC3)c2)c1C,.,-2,100*,0,0,78*,34*
COc1ccc(Cl)cc1Nc1nc(N)c2ccccc2n1,14,-2,105*,0,0,115*,14*
O=[N+]([O-])c1cccc(-c2cc3ccccc3[nH]2)c1,.,2,84*,0,0,134*,15*
CCCCCCCCN1C(=O)[C@@H](CC(=O)NCCCCc2ccccc2)C[C@@]2(C(=O)OC)C1=C[C@H](C(C)(C)C)O[C@@H]2C,.,0,.,.,.,.,.
O=C(NCCCn1ccnc1)c1cc(Cl)cc(Cl)c1,.,1,87*,-1,0,74*,22*
Cc1ccc(-c2nc3ncccn3c2NC(=O)c2ccccc2)cc1,.,-1,.,.,.,.,.
Nc1c(C(=O)c2ccc(Br)cc2)oc2ccccc12,.,2,122*,0,-1,176*,.
COc1cc(OC)cc(-c2nnc(Nc3nc4c(F)cccc4s3)o2)c1,.,-2,0,0,0,.,.
Fc1ccccc1-c1ccc(/C=N/Nc2nc3ccccc3[nH]2)o1,.,4,84*,0,0,78*,11*
